Laboratory results as given in ChEMBL document CHEMBL3414548, “Luotonin-A based quinazolinones cause apoptosis and senescence via HDAC inhibition and activation of tumor suppressor proteins in HeLa cells” (Eur J Med Chem, 2015).
pIC50: −log10 of the molar value.

Tests used:
HEK293 [1] = experiment: Selectivity index, ratio of IC50 for HEK cells to IC50 for human MCF7 cells; assay type: functional
Procedure, shortened: (§1)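 Selectivity index is IC50 in normal HEK cells divided by IC50 in the cancer cell line.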

[2] = Cytotoxicity against HEK cells after 72 hrs by MTT assay; assay type: cell-based; details: Homo sapiens, HEK293, 72 h
Procedure, shortened: (§2)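 Cells were seeded at 1×10⁴ per well and preincubated 18 h at 37 °C, 5% CO₂. They were then exposed to 1–256 μM for 72 h with DMSO ≤0.25%. MTT was added for 2 h and formazan was solubilized in extraction buffer before reading OD at 570 nm. IC50 is mean ± SD of three independent experiments. HEK is the normal-cell line; cancer lines were grown in DMEM with 10% serum.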

HEK293 [3] = experiment: Selectivity index, ratio of IC50 for HEK cells to IC50 for human K562 cells; assay type: functional; procedure, shortened: as §1
HeLa [4] = experiment: Cytotoxicity against human HeLa cells after 72 hrs by MTT assay; assay type: functional, cell-based; procedure, shortened: as §2
HeLa [5] = experiment: Selectivity index, ratio of IC50 for HEK cells to IC50 for human HeLa cells; assay type: functional; procedure, shortened: as §1
K562 = experiment: Cytotoxicity against human K562 cells after 72 hrs by MTT assay; assay type: functional, cell-based; details: K562, 72 h; procedure, shortened: as §2
MCF7 = experiment: Cytotoxicity against human MCF7 cells after 72 hrs by MTT assay; assay type: functional, cell-based; details: MCF7, 72 h; procedure, shortened: as §2
HeLa [6] = experiment: Cell cycle arrest in human HeLa cells assessed as accumulation at G0/G1 phase at 4 uM after 48 hrs by propidium iodide staining-based flow cytometric analysis (reference value: 62%); assay type: functional
HeLa [7] = experiment: Cell cycle arrest in human HeLa cells assessed as accumulation at G2/M phase at 4 uM after 48 hrs by propidium iodide staining-based flow cytometric analysis (reference value: 31%); assay type: functional
HeLa [8] = experiment: Cell cycle arrest in human HeLa cells assessed as accumulation at S phase at 8 uM after 48 hrs by propidium iodide staining-based flow cytometric analysis (reference value: 10%); assay type: functional
HeLa [9] = experiment: Cell cycle arrest in human HeLa cells assessed as accumulation at G2/M phase at 4 uM after 48 hrs by propidium iodide staining-based flow cytometric analysis (reference value: 19%)
HeLa [10] = experiment: Cell cycle arrest in human HeLa cells assessed as accumulation at G0 phase at 8 uM after 48 hrs by propidium iodide staining-based flow cytometric analysis (reference value: 3%); assay type: functional
HeLa [11] = experiment: Cell cycle arrest in human HeLa cells assessed as accumulation at G1 phase at 8 uM after 48 hrs by propidium iodide staining-based flow cytometric analysis (reference value: 68%); assay type: functional
HeLa [12] = experiment: Cell cycle arrest in human HeLa cells assessed as accumulation at S phase at 4 uM after 48 hrs by propidium iodide staining-based flow cytometric analysis (reference value: 7%); assay type: functional

Compound	Ratio IC50 (HEK293 [1])	pIC50 [2]	Ratio IC50 (HEK293 [3])	pIC50 (HeLa [4])	Ratio IC50 (HeLa [5])	pIC50 (K562)	pIC50 (MCF7)	Activity (HeLa [6]) [%]	Activity (HeLa [7]) [%]	Activity (HeLa [8]) [%]	Activity (HeLa [9]) [%]	Activity (HeLa [10]) [%]	Activity (HeLa [11]) [%]	Activity (HeLa [12]) [%]
Cc1nc2ccccc2c(=O)n1-c1ccccc1Cn1ccnn1	4.97	4.12	3.39	4.78	4.62	4.65	4.82							
COc1cc2nc(C)n(-c3ccccc3Cn3nnc4ncccc43)c(=O)c2cc1OC	4.25	4.10	4.01	4.93	6.64	4.71	4.73							
CCCCCC(O)c1cn(Cc2ccccc2-n2c(C)nc3cc(OC)c(OC)cc3c2=O)nn1 (centres undefined)	2.68	4.32	2.09	4.80	3	4.64	4.75							
Cc1nc2ccccc2c(=O)n1-c1ccccc1Cn1cc(S)nn1	12.61	3.72	7.2	4.96	17.22	4.58	4.82	71	22	6	21	4	69	7
COc1cc2nc(C)n(-c3ccccc3Cn3cc(CO)nn3)c(=O)c2cc1OC	6.94	3.96	3.92	4.93	9.25	4.55	4.80							
CCCCCCc1cn(Cc2ccccc2-n2c(C)nc3cc(OC)c(OC)cc3c2=O)nn1	2.98	4.28	2.2	4.84	3.62	4.62	4.75							
COc1ccc(-c2cn(Cc3ccccc3-n3c(C)nc4ccccc4c3=O)nn2)cc1	8.05	3.94	5.17	4.89	9.06	4.65	4.84							
COc1ccc2cc(-c3cn(Cc4ccccc4-n4c(C)nc5cc(OC)c(OC)cc5c4=O)nn3)ccc2c1	3.74	4.17	2.42	4.84	4.65	4.55	4.74							
COc1cc2nc(C)n(-c3ccccc3Cn3cc(-c4ccccn4)nn3)c(=O)c2cc1OC	13.54	3.60	12.11	4.98	23.84	4.68	4.73	72	22	7	19	5	69	7
COc1cc2nc(C)n(-c3ccccc3Cn3cc(-c4ccc(C)cc4)nn3)c(=O)c2cc1OC	14.16	3.69	7.28	5.00	20.56	4.55	4.84	72	22	7	17	5	71	6
COc1cc2nc(C)n(-c3ccccc3Cn3ccnn3)c(=O)c2cc1OC	4.13	4.01	3.4	4.90	7.77	4.54	4.63							
COc1ccc2cc(-c3cn(Cc4ccccc4-n4c(C)nc5ccccc5c4=O)nn3)ccc2c1	20.41	3.75	9.11	5.06	20.5	4.71	5.06	73	22	5	17	5	72	5
CCCc1cn(Cc2ccccc2-n2c(C)nc3cc(OC)c(OC)cc3c2=O)nn1	5.13	4.13	3.3	4.88	5.58	4.65	4.84							
COc1cc2nc(C)n(-c3ccccc3Cn3cc(-c4cccnc4)nn3)c(=O)c2cc1OC	5.3	4.27	2.7	4.88	4.07	4.70	4.99							
COc1cccc(-c2cn(Cc3ccccc3-n3c(C)nc4cc(OC)c(OC)cc4c3=O)nn2)c1	3.37	4.29	2.27	4.93	4.29	4.65	4.82							
COc1cc2nc(C)n(-c3ccccc3Cn3cc(-c4cc5ccccc5c5ccccc45)nn3)c(=O)c2cc1OC	6.72	4.05	3.47	4.89	6.95	4.59	4.88							
COc1cc2nc(C)n(-c3ccccc3Cn3cc(S)nn3)c(=O)c2cc1OC	21.9	3.67	7.03	4.98	20.38	4.52	5.01	71	23	5	20	5	70	6
COc1cc2nc(C)n(-c3ccccc3Cn3cc(-c4cccc(C)c4)nn3)c(=O)c2cc1OC	3.1	4.25	1.77	4.84	3.88	4.50	4.74							
COc1cc2nc(C)n(-c3ccccc3Cn3cc(-c4ccc(-c5ccccc5)cc4)nn3)c(=O)c2cc1OC	6.78	4.15	3.16	4.85	5.01	4.65	4.98							
COc1cc2nc(C)n(-c3ccccc3Cn3cc(-c4ccccc4)nn3)c(=O)c2cc1OC	6.96	4.19	2.5	4.86	4.66	4.59	5.04							
COc1cc2nc(C)n(-c3ccccc3Cn3cc(CCO)nn3)c(=O)c2cc1OC	8.85	3.91	4.66	4.80	7.75	4.58	4.85							
COc1ccc(-c2cn(Cc3ccccc3-n3c(C)nc4cc(OC)c(OC)cc4c3=O)nn2)cc1	5.15	4.14	3.2	4.93	6.06	4.65	4.86							
